Measured values reported in PMC3531959 (ChemMedChem, 2012).
Entries after “also recorded” stand apart in the source; their conditions may differ.

Target: Bos taurus Arp2/3 complex (Bos taurus, UniProt A7MB62+P61157)
Assay: Pyrene actin polymerization assay
Format: biochemical
Conditions: for increase in IC50 relative to 1 / inhibition of Arp2/3 complex (in words): actin polymerization assay; for increase in IC50 relative to 1: compared to 1
How it was run: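 Bovine Arp2/3 complex from calf thymus, activated by human N-WASp-VCA (residues 428-505, E. coli-expressed). Rabbit muscle actin, 30% pyrene-labelled at […], Mg/EGTA-exchanged. Polymerization started by adding Arp2/3 and VCA; final buffer 10 mM imidazole pH 7.0, 50 mM KCl, 1 mM EGTA, 1 mM MgCl2, 1 mM DTT. Read at ex 365/em 407 nm every 10 s for 45 min. Inhibitor tested up to 200 μM. IC50 from a fit of maximal rate (nM actin s⁻¹) versus concentration.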

Row | Compound | IC50 [µM] | increase in IC50 relative to 1 | IC50 relative to 2 (higher IC50 than 2) | inhibition of Arp2/3 complex (in words)
1 | Cc1[nH]c2ccccc2c1CCNC(=O)c1ccc(O)cc1F [Compound 2, 2-fluoro-4-hydroxy-N-(2-(2-methyl-1H-indol-3-yl)ethyl)benzamide] | 4 ± 1 |  |  | 
2 | Cc1[nH]c2ccc(Cl)cc2c1CCNC(=O)c1ccccc1F [Compound 3, N-(2-(5-chloro-2-methyl-1H-indol-3-yl)ethyl)-2-fluorobenzamide] | 18 ± 5 | nearly double; also recorded: only slightly |  | 
3 | COc1ccc(C(=O)NCCc2c(C)[nH]c3ccccc23)c(F)c1 [Compound 4, 2-fluoro-4-methoxy-N-(2-(2-methyl-1H-indol-3-yl)ethyl)benzamide] | 19 ± 6 | nearly double | fivefold | 
4 | Cc1[nH]c2ccccc2c1CCNC(=O)c1ccc(Cl)cc1F [Compound 6, 4-chloro-2-fluoro-N-(2-(2-methyl-1H-indol-3-yl)ethyl)benzamide] | 32 ± 18 | approximately 3 fold |  | 
5 | Cc1[nH]c2ccccc2c1CCNC(=O)c1ccc(Cl)cc1 [Compound 7, 4-chloro-N-(2-(2-methyl-1H-indol-3-yl)ethyl)benzamide] | 181 ± 85 | 15-20 fold |  | greatly reduced or no inhibition
6 | Cc1[nH]c2ccccc2c1CCNC(=O)c1cccc(Cl)c1F [Compound 8, 3-chloro-2-fluoro-N-(2-(2-methyl-1H-indol-3-yl)ethyl)benzamide] | 238 ± 91 | 15-20 fold |  | 
7 | Cc1[nH]c2ccccc2c1CCNC(=O)c1ccccc1Cl [Compound 10, 2-chloro-N-(2-(2-methyl-1H-indol-3-yl)ethyl)benzamide] |  |  |  | greatly reduced or no inhibition; also recorded: completely abolishes inhibition
8 | Cc1[nH]c2ccccc2c1CCNC(=O)c1cccc(Cl)c1 [Compound 11, 3-chloro-N-(2-(2-methyl-1H-indol-3-yl)ethyl)benzamide] |  |  |  | greatly reduced or no inhibition
